Measurements reported in ChEMBL document CHEMBL1153830, “Treatment of a clinically relevant plant-pathogenic fungus with an agricultural azole causes cross-resistance to medical azoles and potentiates caspofungin efficacy” (2007).
≈ marks a conversion by molar mass, not a printed value. Calls of active or inactive are those of the source. No cut-off for these calls is given here.

Key:
[1] = system: Colletotrichum graminicola; test: Fungicidal activity against tebuconazole-adapted wild type Colletotrichum graminicola CgM2 assessed as deffects in cell wall rigidity at 2.5 ug/ml after 3 days by differential interference contrast microscopy; format: functional, organism-based
Method in brief: (§1)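 Mycelia were grown 3 days in liquid complete medium with caspofungin at 0–5 μg/ml. Cell wall rigidity and hyphal swelling were judged by Nomarski (DIC) light microscopy.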

[2] = system: Colletotrichum graminicola; test: Fungicidal activity against tebuconazole-adapted wild type Colletotrichum graminicola CgM2 assessed as metabolically inactive hyphae at 0.025 ug/ml after 3 days by FUN1 staining-based fluorescence microscopy; format: functional, organism-based
Method in brief: (§2)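 Mycelia were grown 3 days in liquid complete medium with drug at 0–5 μg/ml. Staining used 50 μM FUN-1 in 2% glucose and 10 mM HEPES (pH 7.2), 1 h at 27°C. Viability was scored by epifluorescence microscopy with a GFP-LP filter. Negative controls were killed with 70% ethanol for 30 min before staining.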

[3] = system: Colletotrichum graminicola; test: Fungicidal activity against tebuconazole-nonadapted wild type Colletotrichum graminicola CgM2 assessed as metabolically inactive hyphae at 0.025 ug/ml after 3 days by FUN1 staining-based fluorescence microscopy; format: functional, organism-based; method in brief: as §2
[4] = system: Colletotrichum graminicola; test: Fungicidal activity against tebuconazole-nonadapted wild type Colletotrichum graminicola CgM2 infected in excised human skin assessed as inhibition of invasive colonized hyphal growth at epidermis at ED50 after 4 days by Uvitex-2B staining-based fluorescence microscopy; format: functional, organism-based
Method in brief: (§3)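 Excised human skin from reduction mammoplasty, all pieces from one donor, cut to 20 mm discs. Each disc got 15–20 prick wounds and 100 μl of 10^6 conidia/ml. Discs sat in a Franz diffusion cell at 32°C over isotonic NaCl for up to 4 days. Drug was applied at ED50, ED90 or 2× ED90, three pieces per condition. Biopsies were cryosectioned and Uvitex 2B-stained; hyphal area per section was measured by fluorescence.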

[5] = system: Colletotrichum graminicola; test: Fungicidal activity against tebuconazole-nonadapted wild type Colletotrichum graminicola CgM2 assessed as deffects in cell wall rigidity at hyphal apex at 0.25 ug/ml after 3 days by differential interference contrast microscopy; format: functional, organism-based; method in brief: as §1
[6] = system: Colletotrichum graminicola; test: Fungicidal activity against tebuconazole-nonadapted wild type Colletotrichum graminicola CgM2 infected in excised human skin assessed as inhibition of invasive colonized hyphal growth at epidermis at twofold ED90 after 4 days by Uvitex-2B staining-based fluorescence microscopy; format: functional, organism-based; method in brief: as §3
[7] = system: Colletotrichum graminicola; test: Fungicidal activity against tebuconazole-adapted wild type Colletotrichum graminicola CgM2 assessed as increase in metabolically inactive hyphal count at 2.5 ug/ml after 3 days by FUN1 staining-based fluorescence microscopy; format: functional, organism-based; method in brief: as §2
[8] = system: Colletotrichum graminicola; test: Fungicidal activity against tebuconazole-nonadapted wild type Colletotrichum graminicola CgM2 assessed as deffects in cell wall rigidity at 2.5 ug/ml after 3 days by differential interference contrast microscopy; format: functional, organism-based; method in brief: as §1
[9] = system: Colletotrichum graminicola; test: Fungicidal activity against tebuconazole-adapted wild type Colletotrichum graminicola CgM2 assessed as cell death at 0.25 ug/ml after 3 days by FUN1 staining-based fluorescence microscopy; format: functional, organism-based; method in brief: as §2
[10] = system: Colletotrichum graminicola; test: Fungicidal activity against tebuconazole-nonadapted wild type Colletotrichum graminicola CgM2 infected in excised human skin assessed as inhibition of invasive colonized hyphal growth at dermis at ED90 after 4 days by Uvitex-2B staining-based fluorescence microscopy; format: functional, organism-based; method in brief: as §3
[11] = system: Colletotrichum graminicola; test: Fungicidal activity against tebuconazole-nonadapted wild type Colletotrichum graminicola CgM2 assessed as metabolically inactive hyphae at 0.25 ug/ml after 3 days by FUN1 staining-based fluorescence microscopy; format: functional, organism-based; method in brief: as §2
[12] = system: Colletotrichum graminicola; test: Fungicidal activity against tebuconazole-nonadapted wild type Colletotrichum graminicola CgM2 assessed as deffects in cell wall rigidity at 0.25 ug/ml after 3 days by differential interference contrast microscopy; format: functional, organism-based; method in brief: as §1
[13] = system: Colletotrichum graminicola; test: Fungicidal activity against tebuconazole-adapted wild type Colletotrichum graminicola CgM2 assessed as cell wall rigidity deffect-related cell wall swelling at 0.25 ug/ml after 3 days by differential interference contrast microscopy; format: functional, organism-based; method in brief: as §1
[14] = system: Colletotrichum graminicola; test: Fungicidal activity against tebuconazole-adapted wild type Colletotrichum graminicola CgM2 infected in excised human skin assessed as inhibition of invasive colonized hyphal growth at hypodermis at ED90 after 4 days by Uvitex-2B staining-based fluorescence microscopy; format: functional, organism-based; method in brief: as §3
[15] = system: Colletotrichum graminicola; test: Fungicidal activity against tebuconazole-nonadapted wild type Colletotrichum graminicola CgM2 assessed as deffects in cell wall rigidity at 0.025 ug/ml after 3 days by differential interference contrast microscopy; format: functional, organism-based; method in brief: as §1
[16] = system: Colletotrichum graminicola; test: Fungicidal activity against tebuconazole-nonadapted wild type Colletotrichum graminicola CgM2 infected in excised human skin assessed as inhibition of invasive colonized hyphal growth at epidermis at ED90 after 4 days by Uvitex-2B staining-based fluorescence microscopy; format: functional, organism-based; method in brief: as §3
[17] = system: Colletotrichum graminicola; test: Fungicidal activity against tebuconazole-nonadapted wild type Colletotrichum graminicola CgM2 infected in excised human skin assessed as inhibition of invasive colonized hyphal growth at dermis at ED50 after 4 days by Uvitex-2B staining-based fluorescence microscopy; format: functional, organism-based; method in brief: as §3
[18] = system: Colletotrichum graminicola; test: Fungicidal activity against tebuconazole-nonadapted wild type Colletotrichum graminicola CgM2 assessed as cell death at 2.5 ug/ml after 3 days by FUN1 staining-based fluorescence microscopy; format: functional, organism-based; method in brief: as §2
[19] = system: Colletotrichum graminicola; test: Fungicidal activity against tebuconazole-adapted wild type Colletotrichum graminicola CgM2 infected in excised human skin assessed as inhibition of invasive colonized hyphal growth at epidermis at ED90 after 4 days by Uvitex-2B staining-based fluorescence microscopy; format: functional, organism-based; method in brief: as §3
[20] = system: Colletotrichum graminicola; test: Fungicidal activity against tebuconazole-adapted wild type Colletotrichum graminicola CgM2 assessed as inhibition of radial growth rate at 23 degC in darkness; format: functional
Method in brief: (§4)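 Radial growth on solid complete medium, 23°C, darkness. Colony diameters were read at 3 and 6 days after inoculation and compared with drug-free control plates. Azoles and picoxystrobin were dissolved in 12% (wt/vol) Cremophor EL and tested at 0–2.5 μg/ml. Caspofungin, amphotericin B and nystatin were dissolved in water and tested from 0.00025 μg/ml; caspofungin plates used sucrose (10 mg/ml) in place of glucose.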

[21] = system: Colletotrichum graminicola; test: Fungicidal activity against tebuconazole-adapted wild type Colletotrichum graminicola CgM2 assessed as cell wall rigidity deffect-related increase in apical cell diameter at 0.025 ug/ml after 3 days by differential interference contrast microscopy; format: functional, organism-based; method in brief: as §1
[22] = system: Colletotrichum graminicola; test: Fungicidal activity against tebuconazole-nonadapted wild type Colletotrichum graminicola CgM2 assessed as inhibition of radial growth rate at 23 degC in darkness; format: functional; method in brief: as §4
[23] = system: Colletotrichum graminicola; test: Fungicidal activity against tebuconazole-adapted wild type Colletotrichum graminicola CgM2 infected in excised human skin assessed as inhibition of invasive colonized hyphal growth at dermis at ED90 after 4 days by Uvitex-2B staining-based fluorescence microscopy; format: functional, organism-based; method in brief: as §3
[24] = Colletotrichum graminicola, CgM2, read-out: ED50 (the source's name)

SMILES: CC[C@H](C)C[C@H](C)CCCCCCCCC(=O)N[C@H]1C[C@@H](O)[C@@H](NCCN)NC(=O)[C@@H]2[C@@H](O)CCN2C(=O)[C@H]([C@H](O)CCN)NC(=O)[C@H]([C@H](O)[C@@H](O)c2ccc(O)cc2)NC(=O)[C@@H]2C[C@@H](O)CN2C(=O)[C@H]([C@@H](C)O)NC1=O [CASPOFUNGIN]
- Activity [1]: inactive
- Activity [2]: Active
- Activity [3]: inactive
- Activity [4]: inactive
- Activity [5]: Active
- Activity [6]: inactive
- Activity [7]: Active
- Activity [8]: Active
- Activity [9]: Active
- Activity [10]: inactive
- Activity [11]: Active
- Activity [12]: Active
- Activity [13]: Active
- Activity [14]: Active
- Activity [15]: inactive
- Activity [16]: inactive
- Activity [17]: inactive
- Activity [18]: Active
- Activity [19]: Active
- ED90 [20]: 0.77 µg/mL (≈ 0.704 µM)
- EC50 [20, 24]: 0.006 µg/mL (≈ 0.00549 µM)
- Activity [21]: Active
- ED90 [22]: 1.281 µg/mL (≈ 1.17 µM)
- EC50 [22, 24]: 0.032 µg/mL (≈ 0.0293 µM)
- Activity [23]: Active
